Bioassay records (PubChem BioAssay)
A selection: hits, their analogues and other compounds. The true share with any hit is near 0.97%.
GASC-1 inh – inhibitors of GASC-1 histone demethylase, primary screen, biochemical, fluorescence, DELFIA europium; Lysine-specific demethylase 4C (Homo sapiens), Q9H3R0; GST-JMJD2C(1-420) H3K9me3 demethylation; inhibition, % at 2.35 µM; 0.069% of 330,000 active;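 active = more than half of a compound's replicate wells show inhibition beyond 50%, single wells judged on their own value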;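 note: signal counts dimethyl H3K9 product captured on neutravidin plate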
UCH37 inh – inhibitors of human UCH37 deubiquitinase, primary screen, biochemical, Ub-AMC cleavage, fluorescence. purified proteasome/UCH37. inhibition, % (no concentration beside the values). 0.33% of 330,000 active;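 active = mean inhibition over replicate wells above about 20%, limit read from the data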
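assay system = human UCH37 enzyme supplied as purified proteasome complex | amount = proteasome at 0.15 nM in the dispensed enzyme solution | schedule = 30 min compound-proteasome preincubation then 25 min substrate reaction, room temperature | measured by = fluorescence, ex 355 nm, em 460 nm | benchmarks = no-proteasome wells (full inhibition) and compound-free wells (no inhibition)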
A3A deaminase – APOBEC3A ssDNA deaminase inhibitors, primary screen, selectivity assay for APOBEC3G inhibitor project, biochemical, FAM/TAMRA oligo cleavage fluorescence; 0.41% of 330,000 active; recombinant A3A, FAM/TAMRA ssDNA deamination fluorescence; AID 493011, 2011; inhibition, % at 20 µM; DNA dC->dU-editing enzyme APOBEC-3A (Homo sapiens), P31941;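 active = at least 40% inhibition at 20 µM here, with at most 30% in a related deaminase screen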
Target sequence (P31941 whole entry, looked up): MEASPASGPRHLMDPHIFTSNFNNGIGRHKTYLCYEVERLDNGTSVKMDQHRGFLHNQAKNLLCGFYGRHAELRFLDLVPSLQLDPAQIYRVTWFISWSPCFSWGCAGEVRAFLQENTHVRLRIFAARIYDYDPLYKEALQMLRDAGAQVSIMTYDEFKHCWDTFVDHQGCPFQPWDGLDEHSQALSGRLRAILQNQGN
A3G deaminase – APOBEC3G DNA deaminase inhibitors, primary screen, biochemical, fluorescence, single-stranded DNA substrate, uHTS; AID 493012, 2011; inhibition, % at 20 µM; DNA dC->dU-editing enzyme APOBEC-3G (Homo sapiens), Q9HC16; 0.28% of 330,000 active; recombinant A3G, ssDNA deamination FAM/TAMRA fluorescence;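 active = inhibition of at least 40% at 20 µM, with no more than 30% in the related APOBEC3A deaminase screen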
Target sequence (Q9HC16 whole entry, looked up): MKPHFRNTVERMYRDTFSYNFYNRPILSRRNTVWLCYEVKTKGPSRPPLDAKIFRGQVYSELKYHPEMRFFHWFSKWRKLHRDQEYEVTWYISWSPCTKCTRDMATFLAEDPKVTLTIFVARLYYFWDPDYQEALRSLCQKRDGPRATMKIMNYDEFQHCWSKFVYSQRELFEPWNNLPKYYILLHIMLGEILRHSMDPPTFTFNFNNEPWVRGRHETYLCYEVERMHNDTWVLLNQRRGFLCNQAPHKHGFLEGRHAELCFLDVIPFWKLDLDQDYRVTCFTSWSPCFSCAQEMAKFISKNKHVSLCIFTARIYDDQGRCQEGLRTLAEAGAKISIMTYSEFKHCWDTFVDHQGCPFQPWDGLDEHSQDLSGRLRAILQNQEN
A3A conf – APOBEC3A deaminase inhibitors, retest, confirmation, selectivity assay for APOBEC3G inhibitor project, biochemical, single concentration, fluorescence readout | shares compounds with A3A deaminase | recombinant A3A, ssDNA deaminase UDG fluorescence assay | inhibition, % at 20 µM | 63% of 1,400 active | AID 493151, 2011;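 active = inhibition reaching a set limit, 80% of the first screen's cutoff, at 20 µM in any replicate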
UDG A3A counter – E. coli UDG inhibitors, confirmation, counter-screen for APOBEC3A inhibitor project, biochemical, single concentration, fluorescence, FAM/TAMRA oligo | shares compounds with A3A deaminase | UDG counterscreen, FAM/TAMRA uracil oligo fluorescence | inhibition, % at 20 µM | 1,000 tested, under 10 active | AID 504714, 2011; call rule not given here
A number is an active result.

Results for Clc1ccc(-c2cc(-c3ccccc3)on2)cc1 ?
GASC-1 inh: inactive; UCH37 inh: inactive; A3A deaminase: 94.8; A3G deaminase: inactive; A3A conf: inactive; UDG A3A counter: inactive

Results for O=[N+]([O-])c1cc(S(=O)(=O)N2CCCC2)ccc1NN=Cc1ccncc1 ?
UCH37 inh: inactive

How did Cc1nnc(SCC(=O)NCc2ccco2)[nH]c1=O do in these assays?
GASC-1 inh: inactive; UCH37 inh: inactive; A3A deaminase: inactive; A3G deaminase: inactive

How did COc1ccc(NC(C)=[N+](C)CCNS(=O)(=O)c2ccc(Cl)cc2)cc1Cl do in these assays?
GASC-1 inh: inactive; UCH37 inh: inactive; A3A deaminase: 62; A3G deaminase: inactive; A3A conf: 69; UDG A3A counter: inactive

How did CCN1/C(=C/c2ccc3cc(C)ccc3[n+]2CC)Sc2cc(C)c(C)cc21 do in these assays?
UCH37 inh: inactive; A3A deaminase: 57; A3G deaminase: inactive; A3A conf: 80

What do the screens show for `CS(=O)(=O)c1ccc(C(=O)N2CC(=O)Nc3ccccc32)cc1`?
GASC-1 inh: inactive; UCH37 inh: inactive; A3A deaminase: 54; A3G deaminase: inactive; A3A conf: inactive

What do the screens show for `O=C(CN1CCOCC1)N/N=C/c1ccc(-c2ccc(C(=O)O)cc2)o1`?
GASC-1 inh: inactive; A3A deaminase: 43; A3G deaminase: inactive; A3A conf: 85; UDG A3A counter: inactive

What do the screens show for `COc1ccc(N2CC(C(=O)Nc3ccc(S(=O)(=O)N4CCOCC4)cc3)CC2=O)cc1` (stereo not given)?
GASC-1 inh: inactive; UCH37 inh: inactive; A3A deaminase: 48; A3G deaminase: inactive; A3A conf: inactive

Results for S=c1[nH]nc(-c2cccnc2)n1N=Cc1ccco1 ?
UCH37 inh: inactive

What do the screens show for `Cc1ccsc1C=NNC(=O)c1ccc2c(c1)OCCO2`?
UCH37 inh: inactive

What do the screens show for `CN(C)/C=C(/C(=O)c1ccc(Cl)cc1)S(C)(=O)=O`?
GASC-1 inh: inactive; UCH37 inh: inactive; A3A deaminase: 43.5; A3G deaminase: inactive; A3A conf: inactive

How did Cc1ccc(C(=O)NN=Cc2ccc(-c3ccc(Cl)cc3)o2)cn1 do in these assays?
UCH37 inh: inactive

What do the screens show for `CCOC(=O)c1c(NC(=O)Cn2nc(C(F)(F)F)cc2C)sc(C)c1C`?
GASC-1 inh: inactive; UCH37 inh: inactive; A3A deaminase: 45; A3G deaminase: inactive; A3A conf: inactive; UDG A3A counter: inactive

How did N#CC(=NNc1ccc(Cl)c(Cl)c1)C(=O)C1CC1 do in these assays?
UCH37 inh: inactive

What do the screens show for `CN(C)CCN1C(=O)C(=O)/C(=C(/O)c2ccccc2)C1c1ccccc1F` (stereo not given)?
GASC-1 inh: inactive; UCH37 inh: inactive; A3A deaminase: 72; A3G deaminase: inactive; A3A conf: inactive; UDG A3A counter: inactive

What do the screens show for `Cc1ccc2ncccc2c1NS(=O)(=O)c1ccccc1`?
GASC-1 inh: inactive; UCH37 inh: inactive; A3A deaminase: 43; A3G deaminase: inactive; A3A conf: inactive

Results for Cn1cccc/c1=N\c1cccc[n+]1C ?
GASC-1 inh: inactive; A3A deaminase: 48.6; A3G deaminase: inactive; A3A conf: 64.7; UDG A3A counter: inactive

How did S=C(NN=C1C2CN3CCN(C2)CC1(c1ccccc1)C3)Nc1ccccc1 do in these assays?
UCH37 inh: inactive

How did COc1ccc(C=NNC2=NS(=O)(=O)c3ccccc32)cc1 do in these assays?
UCH37 inh: inactive

How did CCC(C)Sc1nnc(Cc2cc(=O)[nH]c(=O)[nH]2)n1-c1ccc(OC)cc1 (stereo not given) do in these assays?
GASC-1 inh: inactive; UCH37 inh: inactive; A3A deaminase: 63.3; A3G deaminase: inactive; A3A conf: inactive; UDG A3A counter: inactive

What do the screens show for `Cc1ccc(-n2c(N)c(C(=O)N3CCCCC3)sc2=S)cc1`?
GASC-1 inh: inactive; UCH37 inh: inactive; A3A deaminase: inactive; A3G deaminase: inactive

Results for C(=Nn1cnnc1)c1nc2ccccc2[nH]1 ?
UCH37 inh: inactive

What do the screens show for `Cc1cccc(N(CC(=O)NN=Cc2cc([N+](=O)[O-])ccc2Cl)S(C)(=O)=O)c1C`?
UCH37 inh: inactive

Results for COc1ccc(C(=O)OCCc2ccc(O)cc2)cc1 ?
GASC-1 inh: inactive; UCH37 inh: inactive; A3A deaminase: inactive; A3G deaminase: inactive

What do the screens show for `O=C(Nc1ccc(Cl)c(Cl)c1)c1ccc(Cl)c(Cl)c1`?
GASC-1 inh: inactive; A3A deaminase: inactive; A3G deaminase: inactive

What do the screens show for `CCCCn1nc(NC(=O)COC)c2cc3ccc(C)cc3nc21`?
GASC-1 inh: inactive; UCH37 inh: inactive; A3A deaminase: 46.9; A3G deaminase: inactive; A3A conf: 66.7; UDG A3A counter: inactive

How did CCOC(=O)C1=C(c2ccccc2)N=c2s/c(=C\c3ccco3)c(=O)n2C1c1cccs1 (stereo not given) do in these assays?
GASC-1 inh: inactive; A3A deaminase: 42.2; A3G deaminase: inactive; A3A conf: 18.8; UDG A3A counter: inactive

What do the screens show for `C=CCn1c(Cc2ccccc2)n[nH]c1=S`?
GASC-1 inh: inactive; UCH37 inh: inactive; A3A deaminase: inactive; A3G deaminase: inactive

How did CCc1cc(C(Cc2ccccn2)=NNc2ccccc2)c(O)cc1O do in these assays?
UCH37 inh: inactive

Results for O=C(NN=Cc1ccccn1)c1cccnc1 ?
UCH37 inh: inactive

What do the screens show for `Cc1sc2nc(CN3CCOCC3)nc(Cl)c2c1C`?
GASC-1 inh: inactive; UCH37 inh: inactive; A3A deaminase: inactive; A3G deaminase: inactive
